Measurements from the M2OR odorant receptor database.
Positions count from the first letter of the chain named.

Columns and labels:
Conditions in all cases: stereoisomer not certain
[1] = target: T1, OR4S2 (Homo sapiens) (UniProt Q8NH73)
T1 sequence (whole entry): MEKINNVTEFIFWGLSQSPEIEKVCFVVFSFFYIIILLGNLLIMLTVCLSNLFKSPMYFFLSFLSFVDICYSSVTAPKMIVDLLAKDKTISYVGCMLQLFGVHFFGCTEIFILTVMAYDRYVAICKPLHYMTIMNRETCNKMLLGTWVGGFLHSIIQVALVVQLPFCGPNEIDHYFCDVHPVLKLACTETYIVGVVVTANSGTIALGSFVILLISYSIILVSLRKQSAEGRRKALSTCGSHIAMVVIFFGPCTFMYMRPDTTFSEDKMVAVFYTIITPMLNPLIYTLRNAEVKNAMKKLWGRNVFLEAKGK
Procedure, shortened: (§1)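 Assay methods differ from source to source, frequently being transient luciferase assays in mammalian cell lines. For each receptor–molecule pair, the label responsive (active) applies when the original authors judged the measured signal statistically different from baseline, and non-responsive (inactive) applies otherwise.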

[2] = target: T2, OR4X1 (Homo sapiens) (UniProt Q8NH49)
T2 sequence (whole entry): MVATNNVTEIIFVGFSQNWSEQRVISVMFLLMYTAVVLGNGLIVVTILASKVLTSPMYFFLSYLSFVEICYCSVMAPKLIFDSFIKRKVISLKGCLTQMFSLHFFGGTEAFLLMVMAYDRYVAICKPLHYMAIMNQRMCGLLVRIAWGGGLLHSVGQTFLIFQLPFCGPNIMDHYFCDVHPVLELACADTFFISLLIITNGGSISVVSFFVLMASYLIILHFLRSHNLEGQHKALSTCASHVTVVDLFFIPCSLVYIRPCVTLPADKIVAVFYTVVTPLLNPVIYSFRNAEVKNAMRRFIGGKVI
Procedure, shortened: as §1

[3] = target: T3, OR4X2 (Homo sapiens) (UniProt Q8NGF9)
T3 sequence (whole entry): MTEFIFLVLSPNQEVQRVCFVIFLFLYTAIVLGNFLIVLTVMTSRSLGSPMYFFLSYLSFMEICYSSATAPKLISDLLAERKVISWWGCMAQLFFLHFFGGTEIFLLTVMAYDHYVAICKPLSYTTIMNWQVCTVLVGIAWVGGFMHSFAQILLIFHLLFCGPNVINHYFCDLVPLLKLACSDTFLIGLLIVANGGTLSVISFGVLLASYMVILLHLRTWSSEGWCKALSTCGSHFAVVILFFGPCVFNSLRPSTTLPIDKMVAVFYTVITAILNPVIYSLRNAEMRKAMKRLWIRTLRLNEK
Procedure, shortened: as §1

[4] = target: T4, OR51A2 (Homo sapiens) (UniProt Q8NGJ7)
T4 sequence (whole entry): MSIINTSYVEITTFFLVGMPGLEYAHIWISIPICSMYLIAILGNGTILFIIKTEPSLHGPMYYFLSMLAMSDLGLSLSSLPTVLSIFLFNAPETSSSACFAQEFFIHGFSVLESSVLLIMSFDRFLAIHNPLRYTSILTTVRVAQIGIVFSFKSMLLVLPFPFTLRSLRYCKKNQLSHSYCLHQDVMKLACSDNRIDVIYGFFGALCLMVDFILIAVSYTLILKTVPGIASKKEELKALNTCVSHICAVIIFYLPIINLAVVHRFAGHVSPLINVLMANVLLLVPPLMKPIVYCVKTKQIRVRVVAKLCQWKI
Procedure, shortened: as §1

[5] = target: T5, OR51A4 (Homo sapiens) (UniProt Q8NGJ6)
T5 sequence (whole entry): T4 sequence (whole entry) with G59E, T94I, S97N, S167N, P227L, E235Q, G267R, M288T, K289N, W311R
Procedure, shortened: as §1

[6] = target: T6, OR51A7 (Homo sapiens) (UniProt Q8NH64)
T6 sequence (whole entry): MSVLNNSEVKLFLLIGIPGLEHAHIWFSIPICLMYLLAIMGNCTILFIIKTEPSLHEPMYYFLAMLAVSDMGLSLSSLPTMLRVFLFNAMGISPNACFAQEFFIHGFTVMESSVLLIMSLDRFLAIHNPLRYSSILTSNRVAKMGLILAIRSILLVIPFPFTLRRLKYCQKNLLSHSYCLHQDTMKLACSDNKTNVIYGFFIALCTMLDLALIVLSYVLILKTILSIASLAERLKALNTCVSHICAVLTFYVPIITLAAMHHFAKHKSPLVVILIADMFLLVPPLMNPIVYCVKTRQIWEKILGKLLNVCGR
Procedure, shortened: as §1

[7] = target: T7, OR51B2 (Homo sapiens) (UniProt Q9Y5P1)
T7 sequence (whole entry): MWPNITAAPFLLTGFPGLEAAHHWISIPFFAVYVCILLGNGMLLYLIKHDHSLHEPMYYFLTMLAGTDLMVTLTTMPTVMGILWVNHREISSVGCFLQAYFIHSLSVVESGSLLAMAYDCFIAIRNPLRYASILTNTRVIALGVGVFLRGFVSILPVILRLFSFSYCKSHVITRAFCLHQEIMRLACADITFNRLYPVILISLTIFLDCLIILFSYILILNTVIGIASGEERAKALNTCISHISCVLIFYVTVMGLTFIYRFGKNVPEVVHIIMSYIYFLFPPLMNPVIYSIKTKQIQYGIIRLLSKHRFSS
Procedure, shortened: as §1

[8] = target: T8, OR51B4 (Homo sapiens) (UniProt Q9Y5P0)
T8 sequence (whole entry): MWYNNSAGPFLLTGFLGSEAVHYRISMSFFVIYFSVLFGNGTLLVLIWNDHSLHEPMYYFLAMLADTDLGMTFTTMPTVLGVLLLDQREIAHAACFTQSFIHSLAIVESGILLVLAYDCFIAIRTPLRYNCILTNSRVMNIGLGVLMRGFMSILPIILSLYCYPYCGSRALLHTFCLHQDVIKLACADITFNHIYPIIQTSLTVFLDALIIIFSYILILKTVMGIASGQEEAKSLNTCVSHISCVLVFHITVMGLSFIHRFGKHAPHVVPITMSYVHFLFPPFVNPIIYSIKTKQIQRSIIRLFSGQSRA
Procedure, shortened: as §1

[9] = target: T9, OR51B5 (Homo sapiens) (UniProt Q9H339)
T9 sequence (whole entry): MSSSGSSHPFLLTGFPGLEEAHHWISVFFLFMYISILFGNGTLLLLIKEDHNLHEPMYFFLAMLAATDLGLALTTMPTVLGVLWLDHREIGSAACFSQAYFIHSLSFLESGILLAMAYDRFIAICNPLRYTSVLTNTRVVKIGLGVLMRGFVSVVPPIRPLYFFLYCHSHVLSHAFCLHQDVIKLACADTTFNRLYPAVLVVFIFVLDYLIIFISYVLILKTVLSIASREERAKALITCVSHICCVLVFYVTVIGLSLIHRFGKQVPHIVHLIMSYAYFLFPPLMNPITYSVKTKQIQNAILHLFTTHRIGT
Procedure, shortened: as §1

[10] = target: T10, OR51B6 (Homo sapiens) (UniProt Q9H340)
T10 sequence (whole entry): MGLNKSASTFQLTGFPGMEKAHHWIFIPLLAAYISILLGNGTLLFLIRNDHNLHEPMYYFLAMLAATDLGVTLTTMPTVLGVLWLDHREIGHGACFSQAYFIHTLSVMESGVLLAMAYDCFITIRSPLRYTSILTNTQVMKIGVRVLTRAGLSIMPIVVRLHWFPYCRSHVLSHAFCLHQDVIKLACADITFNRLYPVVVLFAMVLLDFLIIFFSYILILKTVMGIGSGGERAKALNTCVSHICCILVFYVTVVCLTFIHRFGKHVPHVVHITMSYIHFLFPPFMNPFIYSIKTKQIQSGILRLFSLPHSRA
Procedure, shortened: as §1

[11] = target: T11, OR51D1 (Homo sapiens) (UniProt Q8NGF3)
T11 sequence (whole entry): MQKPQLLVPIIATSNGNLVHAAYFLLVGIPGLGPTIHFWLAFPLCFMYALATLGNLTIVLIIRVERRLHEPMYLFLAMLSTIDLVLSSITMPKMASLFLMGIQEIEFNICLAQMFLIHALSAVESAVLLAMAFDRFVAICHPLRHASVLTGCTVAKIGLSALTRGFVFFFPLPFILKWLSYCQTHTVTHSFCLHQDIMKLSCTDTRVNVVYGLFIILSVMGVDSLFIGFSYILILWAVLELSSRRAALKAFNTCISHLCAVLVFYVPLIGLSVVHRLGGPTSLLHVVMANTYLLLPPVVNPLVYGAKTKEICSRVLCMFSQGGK
Procedure, shortened: as §1

[12] = target: T12, OR51E2 (Homo sapiens) (UniProt Q9H255)
T12 sequence (whole entry): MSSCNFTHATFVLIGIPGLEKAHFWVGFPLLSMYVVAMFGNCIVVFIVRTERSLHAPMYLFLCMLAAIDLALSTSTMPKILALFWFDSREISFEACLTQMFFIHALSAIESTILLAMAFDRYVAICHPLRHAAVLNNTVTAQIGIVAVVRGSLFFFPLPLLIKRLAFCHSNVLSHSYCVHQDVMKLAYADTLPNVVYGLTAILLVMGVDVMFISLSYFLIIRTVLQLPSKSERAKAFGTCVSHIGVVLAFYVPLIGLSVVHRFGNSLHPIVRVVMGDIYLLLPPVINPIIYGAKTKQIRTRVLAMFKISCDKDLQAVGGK
Procedure, shortened: as §1

[13] = target: T13, OR51F1 (Homo sapiens) (UniProt A6NGY5)
T13 sequence (whole entry): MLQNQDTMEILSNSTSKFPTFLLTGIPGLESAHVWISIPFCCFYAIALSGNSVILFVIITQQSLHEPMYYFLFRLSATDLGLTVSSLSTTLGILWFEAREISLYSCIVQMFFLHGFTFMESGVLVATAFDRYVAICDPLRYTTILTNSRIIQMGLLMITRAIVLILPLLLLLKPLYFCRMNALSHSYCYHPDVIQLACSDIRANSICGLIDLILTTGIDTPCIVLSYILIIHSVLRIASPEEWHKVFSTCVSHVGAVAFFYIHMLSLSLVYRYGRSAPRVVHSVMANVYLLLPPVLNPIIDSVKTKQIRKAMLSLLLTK
Procedure, shortened: as §1

[14] = target: T14, OR51F2 (Homo sapiens) (UniProt Q8NH61)
T14 sequence (whole entry): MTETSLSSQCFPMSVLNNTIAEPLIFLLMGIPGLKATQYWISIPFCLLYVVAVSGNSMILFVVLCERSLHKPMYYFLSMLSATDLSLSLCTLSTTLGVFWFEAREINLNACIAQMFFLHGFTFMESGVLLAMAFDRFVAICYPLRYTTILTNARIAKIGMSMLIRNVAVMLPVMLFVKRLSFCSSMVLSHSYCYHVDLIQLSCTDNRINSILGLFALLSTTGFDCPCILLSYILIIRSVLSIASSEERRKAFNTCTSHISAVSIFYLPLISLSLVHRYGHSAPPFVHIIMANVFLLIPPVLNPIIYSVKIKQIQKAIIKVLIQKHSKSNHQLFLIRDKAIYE
Procedure, shortened: as §1

[15] = target: T15, OR51G1 (Homo sapiens) (UniProt Q8NGK1)
T15 sequence (whole entry): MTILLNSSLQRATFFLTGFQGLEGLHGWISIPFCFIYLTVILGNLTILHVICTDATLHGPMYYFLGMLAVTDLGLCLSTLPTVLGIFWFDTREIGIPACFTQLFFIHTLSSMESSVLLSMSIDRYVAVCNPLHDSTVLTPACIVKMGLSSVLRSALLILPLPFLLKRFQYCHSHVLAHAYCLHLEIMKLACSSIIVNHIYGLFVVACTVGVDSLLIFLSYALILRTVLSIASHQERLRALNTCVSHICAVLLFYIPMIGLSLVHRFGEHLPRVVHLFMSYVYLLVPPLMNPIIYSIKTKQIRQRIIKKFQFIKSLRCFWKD
Procedure, shortened: as §1

[16] = target: T16, OR51G2 (Homo sapiens) (UniProt Q8NGK0)
T16 sequence (whole entry): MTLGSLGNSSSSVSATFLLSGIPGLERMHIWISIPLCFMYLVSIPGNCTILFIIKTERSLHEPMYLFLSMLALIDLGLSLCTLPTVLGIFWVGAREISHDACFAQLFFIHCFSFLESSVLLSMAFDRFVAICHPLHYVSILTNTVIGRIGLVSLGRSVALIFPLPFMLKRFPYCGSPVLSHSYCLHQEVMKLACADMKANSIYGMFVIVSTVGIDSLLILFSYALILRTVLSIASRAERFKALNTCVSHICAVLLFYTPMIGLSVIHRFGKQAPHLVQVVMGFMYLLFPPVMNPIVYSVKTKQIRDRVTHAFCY
Procedure, shortened: as §1

[17] = target: OR51H1 (Homo sapiens) (UniProt Q8NH63)
OR51H1 (Homo sapiens), sequence (Q8NH63 whole entry): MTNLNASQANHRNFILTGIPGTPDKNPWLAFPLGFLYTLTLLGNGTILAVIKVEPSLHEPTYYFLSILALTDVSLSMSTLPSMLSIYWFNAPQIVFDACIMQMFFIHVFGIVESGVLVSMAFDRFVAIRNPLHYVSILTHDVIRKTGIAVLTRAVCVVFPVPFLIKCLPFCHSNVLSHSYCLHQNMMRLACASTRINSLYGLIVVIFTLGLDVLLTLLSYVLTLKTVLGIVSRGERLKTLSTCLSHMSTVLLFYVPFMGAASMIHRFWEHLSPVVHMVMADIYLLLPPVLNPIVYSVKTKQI
Procedure, shortened: as §1

[18] = target: T17, OR51I1 (Homo sapiens) (UniProt Q9H343)
T17 sequence (whole entry): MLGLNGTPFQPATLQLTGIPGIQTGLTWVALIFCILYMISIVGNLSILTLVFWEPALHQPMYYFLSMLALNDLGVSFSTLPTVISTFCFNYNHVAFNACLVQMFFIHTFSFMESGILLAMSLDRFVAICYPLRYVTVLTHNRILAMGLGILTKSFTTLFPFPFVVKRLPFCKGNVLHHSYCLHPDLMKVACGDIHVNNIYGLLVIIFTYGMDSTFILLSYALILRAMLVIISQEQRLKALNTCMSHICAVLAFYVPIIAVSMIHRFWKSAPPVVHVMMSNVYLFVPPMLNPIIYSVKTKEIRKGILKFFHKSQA
Procedure, shortened: as §1

[19] = target: T18, OR51E1 (Homo sapiens) (UniProt Q8TCB6)
T18 sequence (whole entry): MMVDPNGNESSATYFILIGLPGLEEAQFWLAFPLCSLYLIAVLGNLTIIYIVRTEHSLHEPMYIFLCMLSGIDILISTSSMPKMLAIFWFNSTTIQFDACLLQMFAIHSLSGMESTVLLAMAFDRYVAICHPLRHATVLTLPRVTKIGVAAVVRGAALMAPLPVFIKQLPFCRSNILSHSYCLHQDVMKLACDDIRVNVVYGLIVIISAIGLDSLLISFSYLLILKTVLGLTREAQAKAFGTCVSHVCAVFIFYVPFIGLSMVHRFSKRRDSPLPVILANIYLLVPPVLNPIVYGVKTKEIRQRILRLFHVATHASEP
Procedure, shortened: as §1

Measured: odorant receptor agonist call

CC(=O)c1c(C)c([N+](=O)[O-])c(C(C)(C)C)c([N+](=O)[O-])c1C
not listed: [19]
inactive: all other assays above

CCCC(S)CCOC(C)=O (stereo not given)
not listed: [13] | [17]
inactive: all other assays above
